Reference: ChEMBL document CHEMBL2321808, “Synthesis and preliminary evaluation in tumor bearing mice of new (18)F-labeled arylsulfone matrix metalloproteinase inhibitors as tracers for positron emission tomography” (J Med Chem, 2013)
Calls of active or inactive are those of the source. No cut-off for these calls is given here.

Tests used:
Liver [1] = assay: Biodistribution in CD1 nude mouse liver at 7.4 MBq, iv after 45 mins by PET imaging analysis; assay type: ADME, organism-based; settings: in vivo, 0.75 h
How it was run: (§1)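 Healthy CD1 nude mice, 6–8 weeks, 2–3 per tracer, anesthetized with isoflurane. Tail-vein injection via catheter in PBS, with residual syringe dose checked. Dynamic PET from injection to 2.5 h, 3D EM reconstruction, no attenuation or scatter correction, phantom-calibrated. Manual ROIs on organs; decay-corrected uptake expressed as % ID/g.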

Mus musculus [2] = assay: Biodistribution in CD1 nude mouse small intestine at 7.4 MBq, iv after 140 mins by PET imaging analysis; assay type: ADME, organism-based; settings: in vivo; how it was run: as §1
Liver [3] = assay: Biodistribution in CD1 nude mouse liver at 7.4 MBq, iv after 10 mins by PET imaging analysis; assay type: ADME, organism-based; settings: in vivo
How it was run: (§2)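 Healthy CD1 nude mice, 6–8 weeks old (n = 2–3 per tracer), under isoflurane anesthesia. Tracer given by tail-vein catheter, ~7.4 MBq in 0.15–0.30 mL PBS. Dynamic PET from injection to 2.5 h. Organ ROIs drawn and counts calibrated against an [18F]fluoride phantom. Uptake decay-corrected and expressed as %ID/g.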

Mus musculus [4] = assay: Biodistribution in CD1 nude mouse small intestine at 7.4 MBq, iv after 10 mins by PET imaging analysis; assay type: ADME, organism-based; settings: in vivo; how it was run: as §2
[5] = Drug uptake in large tumor in CD1 nude mouse xenografted with human U87MG cells assessed as accumulation within the rim at 7.4 MBq after 45 mins by PET imaging analysis; assay type: ADME, Neoplasm, U-87MG ATCC; settings: in vivo, 0.75 h
[6] = Drug uptake in small tumor in CD1 nude mouse xenografted with human U87MG cells assessed as uniform distribution at 7.4 MBq after 45 mins by PET imaging analysis; assay type: ADME, Neoplasm, U-87MG ATCC; settings: in vivo, 0.75 h
[7] = Drug uptake in tumor in CD1 nude mouse xenografted with human U87MG cells at 7.4 MBq after 45 mins by PET imaging analysis; assay type: ADME, Neoplasm, U-87MG ATCC; settings: in vivo, 0.75 h
[8] = target: Matrix metalloproteinase-14 (Homo sapiens, UniProt P50281); assay: Inhibition of human recombinant MMP-14 catalytic domain using Mca-Lys-Pro-Leu-Gly-Leu-Dap(Dnp)-Ala-Arg-NH2 as substrate after 4 hrs by fluorometric assay
How it was run: (§3)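 Fluorogenic substrate added at 2 μM final. Fluorescence (ex 325/em 395 nm) read every 15 s for 20 min. Run in triplicate. IC50 from vi/v0 = 1/(1 + [I]/IC50); Ki also derived.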

Collagenase 3 = Collagenase 3 (Homo sapiens, UniProt P45452); assay: Inhibition of MMP-13 (unknown origin) using Mca-Lys-Pro-Leu-Gly-Leu-Dap(Dnp)-Ala-Arg-NH2 as substrate after 4 hrs by fluorometric assay; how it was run: as §3
[9] = target: Macrophage metalloelastase (Homo sapiens, UniProt P39900); assay: Inhibition of MMP-12 (unknown origin) using Mca-Lys-Pro-Leu-Gly-Leu-Dap(Dnp)-Ala-Arg-NH2 as substrate after 4 hrs by fluorometric assay; how it was run: as §3
[10] = target: Matrix metalloproteinase-9 (Homo sapiens, UniProt P14780); assay: Inhibition of MMP-9 (unknown origin) using Mca-Lys-Pro-Leu-Gly-Leu-Dap(Dnp)-Ala-Arg-NH2 as substrate after 4 hrs by fluorometric assay; how it was run: as §3
Stromelysin-1 = Stromelysin-1 (Homo sapiens, UniProt P08254); assay: Inhibition of MMP-3 (unknown origin) using Mca-Arg-Pro-Lys-Pro-Val-Glu-Nva-Trp-Arg-Lys-(Dnp)-NH2 as substrate after 4 hrs by fluorometric assay; how it was run: as §3
[11] = target: 72 kDa type IV collagenase (Homo sapiens, UniProt P08253); assay: Inhibition of MMP-2 (unknown origin) using Mca-Lys-Pro-Leu-Gly-Leu-Dap(Dnp)-Ala-Arg-NH2 as substrate after 4 hrs by fluorometric assay; how it was run: as §3
Interstitial collagenase = target: T1, Interstitial collagenase (Homo sapiens, UniProt P03956); assay: Inhibition of MMP-1 (unknown origin) using Mca-Lys-Pro-Leu-Gly-Leu-Dap(Dnp)-Ala-Arg-NH2 as substrate after 4 hrs by fluorometric assay; how it was run: as §3
T1 sequence (P03956 whole entry): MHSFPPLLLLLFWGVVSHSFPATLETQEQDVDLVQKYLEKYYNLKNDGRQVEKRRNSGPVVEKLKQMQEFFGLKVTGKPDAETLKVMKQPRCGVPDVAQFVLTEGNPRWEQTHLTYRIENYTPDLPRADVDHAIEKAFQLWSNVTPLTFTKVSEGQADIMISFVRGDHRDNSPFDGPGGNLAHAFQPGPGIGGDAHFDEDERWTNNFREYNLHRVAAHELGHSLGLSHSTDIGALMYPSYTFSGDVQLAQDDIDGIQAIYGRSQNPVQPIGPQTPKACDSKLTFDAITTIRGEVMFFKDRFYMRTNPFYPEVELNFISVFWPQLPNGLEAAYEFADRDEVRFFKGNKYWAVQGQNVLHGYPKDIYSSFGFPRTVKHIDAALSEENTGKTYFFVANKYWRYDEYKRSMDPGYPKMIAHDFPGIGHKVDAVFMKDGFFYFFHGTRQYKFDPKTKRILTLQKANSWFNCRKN

Albumin = Albumin (Homo sapiens, UniProt P02768); assay: Binding affinity to human serum albumin by 19F NMR titration assay; assay type: ADME
How it was run: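 19F NMR at 310.0 K; ligand at 1.0 mM final (dissolved in DMSO, brought to volume with PBS pH 7.4 containing 10% D2O), TFA as chemical-shift reference. Fatty-acid-free human serum albumin added stepwise (0.36 mM aliquots in PBS or solid) up to protein:ligand 3:1; scans raised from 64 to 16 384 along the titration.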

Mus musculus [12] = assay: In vivo inhibition of MMP in CD1 nude mouse xenografted with human U87MG cells at 7.4 MBq after 100 mins by PET imaging analysis in presence of ilomastat; assay type: functional, organism-based; parameters: dose or concentration left out as unconfirmed; settings: U-87MG ATCC, tested as the 18F-labelled form
How it was run: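 U-87 MG xenografted female CD1 nude mice received ilomastat i.p. at 40–160 mg/kg, 30 min before iv tracer (~7.4 MBq). Static 30-min PET acquired 100 min post-injection. %ID/g measured over whole tumor, rim and core.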

Mus musculus [13] = assay: In vivo binding affinity to MMP-9 in human U87MG tumor xenografted in mouse assessed as MMP-9 level after 12 hrs by PET scanning followed by gelatin zymography; assay type: functional, organism-based; settings: tested as the 18F-labelled form
How it was run: (§4)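 Xenograft tumors excised within 12 h after PET, frozen at −80 °C, ground, and lysed in 1% Triton X-100. Supernatant run on 10% SDS-PAGE containing 0.1% gelatin. Gel renatured in 2.5% Triton X-100, then developed 24 h at 37 °C in 50 mM Tris-HCl pH 7.4, 10 mM CaCl2, 0.5 μM ZnCl2, and stained with Coomassie. MMP-2 read at 72 kDa, MMP-9 at 92 kDa.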

Mus musculus [14] = assay: In vivo binding affinity to MMP-2 in human U87MG tumor xenografted in mouse assessed as MMP-2 level after 12 hrs by PET scanning followed by gelatin zymography; assay type: functional, organism-based; settings: tested as the 18F-labelled form; how it was run: as §4
[15] = Drug uptake in tumor in […] CD1 nude mouse xenografted with human U87MG cells after 100 mins by PET imaging analysis; assay type: ADME, organism-based, Neoplasm, U-87MG ATCC; settings: in vivo
[16] = Drug uptake in large tumor in CD1 nude mouse xenografted with human U87MG cells assessed as accumulation within the rim at 7.4 MBq after 100 mins by PET imaging analysis; assay type: ADME, Neoplasm, U-87MG ATCC; settings: in vivo
[17] = Drug uptake in small tumor in CD1 nude mouse xenografted with human U87MG cells assessed as uniform distribution at 7.4 MBq after 100 mins by PET imaging analysis; assay type: ADME, Neoplasm, U-87MG ATCC; settings: in vivo
[18] = Drug uptake in tumor in CD1 nude mouse xenografted with human U87MG cells at 7.4 MBq after 100 mins by PET imaging analysis; assay type: ADME, Neoplasm, U-87MG ATCC; settings: in vivo
[19] = Drug uptake in tumor in […] CD1 nude mouse xenografted with human U87MG cells after 10 mins by PET imaging analysis; assay type: ADME, organism-based, Neoplasm, U-87MG ATCC; settings: read-out: Drug uptake

72 kDa type IV collagenase, sequence (P08253 whole entry): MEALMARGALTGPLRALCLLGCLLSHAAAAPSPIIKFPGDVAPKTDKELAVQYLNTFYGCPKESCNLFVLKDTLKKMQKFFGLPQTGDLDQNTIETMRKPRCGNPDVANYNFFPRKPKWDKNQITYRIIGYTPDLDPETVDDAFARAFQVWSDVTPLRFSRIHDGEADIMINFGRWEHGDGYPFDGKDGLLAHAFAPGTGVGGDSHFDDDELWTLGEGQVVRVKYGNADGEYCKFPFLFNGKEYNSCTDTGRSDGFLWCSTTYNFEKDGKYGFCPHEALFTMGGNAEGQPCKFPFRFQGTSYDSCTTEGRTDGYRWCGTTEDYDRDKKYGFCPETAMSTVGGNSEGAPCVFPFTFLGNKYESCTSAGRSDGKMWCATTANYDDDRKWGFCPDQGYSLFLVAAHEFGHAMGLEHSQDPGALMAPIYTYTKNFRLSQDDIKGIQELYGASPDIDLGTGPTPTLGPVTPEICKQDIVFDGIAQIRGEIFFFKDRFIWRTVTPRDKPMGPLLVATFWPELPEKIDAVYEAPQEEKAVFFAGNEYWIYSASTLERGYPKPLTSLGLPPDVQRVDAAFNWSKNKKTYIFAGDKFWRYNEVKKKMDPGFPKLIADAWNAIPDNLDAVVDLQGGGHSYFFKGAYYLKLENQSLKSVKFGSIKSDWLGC
Macrophage metalloelastase, sequence (P39900 whole entry): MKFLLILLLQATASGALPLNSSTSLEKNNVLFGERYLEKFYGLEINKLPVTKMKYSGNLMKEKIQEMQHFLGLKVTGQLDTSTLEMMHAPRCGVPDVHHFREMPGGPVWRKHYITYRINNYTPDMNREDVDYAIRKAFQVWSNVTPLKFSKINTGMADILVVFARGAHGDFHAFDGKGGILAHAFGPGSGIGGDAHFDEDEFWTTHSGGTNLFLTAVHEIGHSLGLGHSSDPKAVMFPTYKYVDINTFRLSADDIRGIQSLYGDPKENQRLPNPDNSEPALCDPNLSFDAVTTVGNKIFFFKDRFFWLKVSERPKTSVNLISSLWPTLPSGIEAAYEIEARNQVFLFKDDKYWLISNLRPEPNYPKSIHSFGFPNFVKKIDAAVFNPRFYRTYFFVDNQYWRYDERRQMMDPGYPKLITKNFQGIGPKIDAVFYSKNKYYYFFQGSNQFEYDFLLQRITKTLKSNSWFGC
Matrix metalloproteinase-9, sequence (P14780 whole entry): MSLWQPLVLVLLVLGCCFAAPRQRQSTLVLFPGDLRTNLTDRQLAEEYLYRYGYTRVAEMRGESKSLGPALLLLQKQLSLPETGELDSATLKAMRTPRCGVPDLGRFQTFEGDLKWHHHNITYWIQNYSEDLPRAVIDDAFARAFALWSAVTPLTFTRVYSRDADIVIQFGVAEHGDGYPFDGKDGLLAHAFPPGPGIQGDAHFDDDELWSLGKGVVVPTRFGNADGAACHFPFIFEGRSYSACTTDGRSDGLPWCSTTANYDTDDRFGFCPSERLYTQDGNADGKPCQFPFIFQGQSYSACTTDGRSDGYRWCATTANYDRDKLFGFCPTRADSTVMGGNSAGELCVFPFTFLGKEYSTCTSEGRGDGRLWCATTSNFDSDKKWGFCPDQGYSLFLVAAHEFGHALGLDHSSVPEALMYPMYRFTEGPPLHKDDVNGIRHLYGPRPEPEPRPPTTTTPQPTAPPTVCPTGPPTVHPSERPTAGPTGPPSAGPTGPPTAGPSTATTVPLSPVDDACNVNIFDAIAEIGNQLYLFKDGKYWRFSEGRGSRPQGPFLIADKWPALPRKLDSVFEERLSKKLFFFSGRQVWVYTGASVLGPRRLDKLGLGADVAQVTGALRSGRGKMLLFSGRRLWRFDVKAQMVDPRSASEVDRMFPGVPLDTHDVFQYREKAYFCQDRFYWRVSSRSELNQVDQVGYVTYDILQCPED
Stromelysin-1, sequence (P08254 whole entry): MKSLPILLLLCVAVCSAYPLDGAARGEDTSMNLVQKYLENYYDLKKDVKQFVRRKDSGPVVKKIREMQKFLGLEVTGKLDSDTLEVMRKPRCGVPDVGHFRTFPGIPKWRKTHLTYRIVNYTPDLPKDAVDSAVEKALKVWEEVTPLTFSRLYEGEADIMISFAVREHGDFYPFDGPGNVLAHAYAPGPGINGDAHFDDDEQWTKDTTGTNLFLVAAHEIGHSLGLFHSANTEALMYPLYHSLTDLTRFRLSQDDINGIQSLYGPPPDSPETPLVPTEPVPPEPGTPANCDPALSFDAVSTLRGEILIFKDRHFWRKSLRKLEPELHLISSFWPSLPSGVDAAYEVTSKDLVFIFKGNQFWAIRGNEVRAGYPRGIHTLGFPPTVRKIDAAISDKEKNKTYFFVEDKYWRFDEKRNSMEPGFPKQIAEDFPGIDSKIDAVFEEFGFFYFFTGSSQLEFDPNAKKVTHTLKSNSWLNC
Albumin, sequence (P02768 whole entry): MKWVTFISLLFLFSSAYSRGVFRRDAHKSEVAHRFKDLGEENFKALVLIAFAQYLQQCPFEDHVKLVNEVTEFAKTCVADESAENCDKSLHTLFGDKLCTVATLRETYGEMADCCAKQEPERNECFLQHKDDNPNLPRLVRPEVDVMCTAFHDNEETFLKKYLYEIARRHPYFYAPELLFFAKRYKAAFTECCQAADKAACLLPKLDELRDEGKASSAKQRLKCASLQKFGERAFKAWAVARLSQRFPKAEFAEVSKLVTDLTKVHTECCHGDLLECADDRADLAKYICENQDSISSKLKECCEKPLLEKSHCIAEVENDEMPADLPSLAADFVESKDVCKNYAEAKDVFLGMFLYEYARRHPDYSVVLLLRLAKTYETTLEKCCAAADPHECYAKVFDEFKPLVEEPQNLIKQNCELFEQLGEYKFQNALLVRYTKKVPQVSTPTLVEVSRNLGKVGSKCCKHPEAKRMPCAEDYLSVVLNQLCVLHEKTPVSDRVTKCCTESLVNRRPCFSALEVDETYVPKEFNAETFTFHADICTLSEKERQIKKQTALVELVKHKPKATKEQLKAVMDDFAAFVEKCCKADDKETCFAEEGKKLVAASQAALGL

| Compound | Drug uptake (Liver [3]) | Drug uptake (Mus musculus [4]) [% ID/g] | IC50 [8] [µM] | IC50 (Collagenase 3) [µM] | IC50 [9] [µM] | IC50 [10] [µM] | IC50 (Stromelysin-1) [µM] | IC50 [11] [µM] | IC50 (Interstitial collagenase) [µM] | also measured |
| --- | --- | --- | --- | --- | --- | --- | --- | --- | --- | --- |
| O=C(O)Cc1ccccc1S(=O)(=O)c1ccc(-c2ccc(NC(=O)C[18F])cc2)cc1 | 11% | 2.4 | – | – | – | – | – | – | – | Drug uptake (Liver [1]): 6.1 % ID/g; Drug uptake (Mus musculus [2]): 12.4 % ID/g |
| OC[C@H]1OC(O)[C@H]([18F])[C@@H](O)[C@@H]1O (some centres undefined) [FLUDEOXYGLUCOSE F 18] | – | – | – | – | – | – | – | – | – | Drug uptake [5]: Active; Drug uptake [6]: Active; Drug uptake [7]: 4.39 % ID/g |
| O=C(O)Cc1ccccc1S(=O)(=O)c1ccc(-c2ccc(NC(=O)CF)cc2)cc1 | – | – | 4.6 | 0.22 | 0.5 | 1.5 | 6.8 | 0.061 | 6.1 | Kd (Albumin): 10 µM |
| O=C(O)Cc1ccccc1S(=O)(=O)c1ccc(-c2ccc(OCC[18F])cc2)cc1 | 11.2 % ID/g | 2.5 | – | – | – | – | – | – | – | Drug uptake [15]: 1.7 % ID/g; Drug uptake (Liver [1]): 8.5 % ID/g; Drug uptake [16]: Active; Drug uptake [17]: Active; Drug uptake [18]: 1.4 % ID/g; tissue uptake at 10 min [19]: 1.1 %ID/g; Drug uptake (Mus musculus [2]): 13.1 % ID/g |

More lines, main results first:

| Drug uptake (Liver [3]) | Drug uptake (Mus musculus [4]) [% ID/g] | IC50 [8] [µM] | IC50 (Collagenase 3) [µM] | IC50 [9] [µM] | IC50 [10] [µM] | IC50 (Stromelysin-1) [µM] | IC50 [11] [µM] | IC50 (Interstitial collagenase) [µM] | Compound | also measured |
| --- | --- | --- | --- | --- | --- | --- | --- | --- | --- | --- |
| 21.6 % ID/g | 4.1 | – | – | – | – | – | – | – | CC(C)(C)OC(=O)Cc1ccccc1S(=O)(=O)c1ccc(-c2ccc(OCC[18F])cc2)cc1 | – |
| – | – | 4.8 | 0.386 | 0.4 | 3.6 | 67 | 0.23 | 11.5 | O=C(O)Cc1ccccc1S(=O)(=O)c1ccc(-c2ccc(F)cc2)cc1 | – |
| – | – | 1.6 | 0.022 | 0.044 | 0.107 | 7.1 | 0.016 | 18.5 | O=C(O)Cc1ccccc1S(=O)(=O)c1ccc(-c2ccc(OCCF)cc2)cc1 | inhibition (Mus musculus [12]): Active; Activity (Mus musculus [13]): Active; Kd (Albumin): 140 µM; Activity (Mus musculus [14]): Active |
